A selection: hits, their analogues and other compounds. The true share with any hit is near 1.9%.
bovine MsrA act: bovine MsrA enzyme activators, primary screen, biochemical, absorbance, HTS; Methionine sulfoxide reductase A (Bos taurus); purified bovine MsrA, absorbance read-out; activation, % at 10.6 µM; 360,000 compounds, 0.3% hits; AID 602163, 2012; in the data active = activation above about 7.5%
aDG glyco act: activators of alpha-DG glycosylation, primary screen, uHTS, Pro5-aDG cells, AlphaScreen | alpha-DG glycosylation AlphaScreen (IIH6); 0% Pro5, 100% B10-LARGE cell signal | activation, % at 10 µM | 360,000 compounds, 0.22% hits | AID 624168, 2012;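 active = activation of at least 8% versus controls, or a plate z-score of at least 8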;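 note: Pro5 are CHO cells carrying HIG-tagged alpha-DG that lacks glycosylation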
MsrA inh: bovine MsrA enzyme inhibitors, primary screen, biochemical, absorbance, HTS; Methionine sulfoxide reductase A (Bos taurus); inhibition, % at 15.5 µM; purified bovine MsrA, absorbance read-out; 360,000 compounds, 0.75% hits; in the data active = inhibition above about 4.5%
N-glyco inh: increase of ERlucT glycosylation luciferase signal, primary screen, N-linked glycosylation inhibitor project, D54 ERlucT cells, luminescence, set 2; D54 ERlucT glycosylation luciferase reporter, 24 h; percent of 100 nM tunicamycin response; reporter increase, % at 12.5 µM; 360,000 compounds, 0.23% hits; AID 588692, 2011;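 active = mean luciferase reporter signal, scaled so untreated is 0 and the glycosylation-blocking control 100, at or above a set limit in every replicate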;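 note: luciferase carries N-glycosylation sites so blocking glycosylation raises the light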
UCH37 inh: inhibitors of human UCH37 deubiquitinase, primary screen, biochemical, Ub-AMC cleavage, fluorescence. AID 588478, 2011. inhibition, % (concentration not given with the values). purified proteasome/UCH37. Ubiquitin carboxyl-terminal hydrolase isozyme L5 (Homo sapiens), Q9Y5K5. 330,000 compounds, 0.33% hits;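 active = mean inhibition over replicate wells above about 20%, limit read from the data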
Target sequence (Q9Y5K5 whole entry, looked up): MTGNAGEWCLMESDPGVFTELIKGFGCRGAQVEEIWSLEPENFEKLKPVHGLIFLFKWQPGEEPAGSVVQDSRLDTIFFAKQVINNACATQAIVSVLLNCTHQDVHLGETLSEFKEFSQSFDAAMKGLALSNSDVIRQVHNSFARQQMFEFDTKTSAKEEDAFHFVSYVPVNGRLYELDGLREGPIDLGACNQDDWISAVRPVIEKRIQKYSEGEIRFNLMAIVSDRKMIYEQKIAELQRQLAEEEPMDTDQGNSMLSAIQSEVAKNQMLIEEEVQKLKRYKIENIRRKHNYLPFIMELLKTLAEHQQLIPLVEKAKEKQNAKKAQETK
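Assay system: Proteasome-bound UCH37. Buffer or medium: pH 7.4 Tris-HCl (50 mM) with ovalbumin, ATP-MgCl2, DTT. Incubation: 30 min preincubation with enzyme, 25 min cleavage at room temperature. Measured by: fluorescence, ex 355 nm, em 460 nm. Read-out basis: percent inhibition. Control set: wells without proteasome as full block, compound-free enzyme plus substrate as uninhibited.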
Vif inh: HIV Vif self-association inhibitors, primary screen, imaging, HEK293T, single point | HEK293T cells, Vif self-association by quenched fluorescence, 24 h | 340,000 compounds, 0.35% hits | inhibition, % at 7.49 µM; in the data active = inhibition above about 50%, passing the limit was not always enough
MsrA act confirm: bovine MsrA activators, retest, confirmation, biochemical, absorbance, HTS | shares compounds with bovine MsrA act | purified bovine MsrA, absorbance read-out | activation, % at 10.6 µM | 1,000 compounds, 12% hits; in the data active = activation above about 4%;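 note: enzyme coupled to thioredoxin and thioredoxin reductase with NADPH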
Each line names hits and unclear results; the compound was inactive in the other large screens (follow-up assays come after a bar, where shown).

O=C(OCCN1CCCCC1)C1(c2ccccc2)CCCC1	none (no result: UCH37 inh)
COc1cccc(C(c2sc3ncnn3c2O)N2CC(C)OC(C)C2)c1 (configuration not stated)	bovine MsrA act 8.1 | MsrA act confirm inactive
Nc1nonc1-n1nnc(C(=O)NN=Cc2cccc(Cl)c2Cl)c1CN1CCCC1	none (no result: bovine MsrA act, aDG glyco act, MsrA inh, N-glyco inh, Vif inh)
COc1ccc(/C=C\C(=O)NCC(=O)NN=Cc2ccc(O)cc2O)cc1	none (no result: bovine MsrA act, aDG glyco act, MsrA inh, N-glyco inh, Vif inh)
Cc1ccccc1OC(=O)n1c(=S)oc2cc(Cl)ccc21	bovine MsrA act 9.0 | MsrA act confirm inactive
COc1cccc(OC)c1OCCOc1ccc(C(=O)c2ccccc2)cc1	bovine MsrA act 18 | MsrA act confirm inactive
O=C1NC(Cc2ccccc2)c2nc3cc(F)c(F)cc3c(=O)n2-c2ncccc21 (configuration not stated)	bovine MsrA act 9.7 (no result: UCH37 inh) | MsrA act confirm inactive
COc1ccc(O)c(/C=N/NC(=O)CCC(=O)Nc2ccc(F)cc2)c1	bovine MsrA act 7.9 (no result: UCH37 inh) | MsrA act confirm inactive
CN(C)c1nc(NC(C)(C)C)nc(SCC(=O)Nc2ccccc2)n1	bovine MsrA act 7.7 | MsrA act confirm inactive
CC1(C)Cc2cccc(Oc3ccc(S(=O)(=O)N4CCCC4)cn3)c2O1	none
CC(C)C(O)(c1ccccc1)C(CN1CCOCC1)c1ccccc1 (configuration not stated)	none
COC(=O)c1sccc1NC(=O)CSc1ccccc1NS(=O)(=O)c1ccccc1Cl	bovine MsrA act 8.3 | MsrA act confirm inactive
Cc1cc(C)n(CCc2nc(-c3ccc(F)cc3)cs2)n1	none
O=C(NCCNC(=O)c1ccc(-c2ccc(Cl)c(Cl)c2)o1)c1cnccn1	bovine MsrA act 10 | MsrA act confirm inactive
CNC(=S)NN=Cc1cccc(OCc2ccccc2F)c1	none (no result: bovine MsrA act, aDG glyco act, MsrA inh, N-glyco inh, Vif inh)
O=C(CCSc1ccccn1)c1ccccc1	bovine MsrA act 7.8 | MsrA act confirm inactive
C(=NNC1=NCCN1)c1ccncc1	none (no result: bovine MsrA act, aDG glyco act, MsrA inh, N-glyco inh, Vif inh)
COc1ccc2c(c1OC)C(=O)OC2C1c2c(cc3c(c2OC)OCO3)CCN1C (configuration not stated)	none
O=C(Nc1ccc(F)cc1)N1CCN(c2nc3ccccc3s2)CC1	bovine MsrA act 8.0 | MsrA act confirm inactive
CCN(C(=O)CSc1nnc(NCc2ccccc2)s1)C1CCS(=O)(=O)C1 (configuration not stated)	none
COc1ccc(OC)c(NC(=O)C(=O)NN=C(C)CC(=O)Nc2ccc(Cl)cn2)c1	none (no result: bovine MsrA act, aDG glyco act, MsrA inh, N-glyco inh, Vif inh)
O=C1c2ccccc2S(=O)(=O)c2cc(C(=O)N(c3ccccn3)c3ccccn3)ccc21	bovine MsrA act 8.0 | MsrA act confirm inactive
CC1(C(=O)Nc2ccccc2)CCN1C(=O)Cc1ccc(-c2ccccc2)cc1 (configuration not stated)	bovine MsrA act 14 (no result: UCH37 inh) | MsrA act confirm 5.2
O=C(O)c1cc(-c2ccc(Cl)cc2)n[nH]1	bovine MsrA act 9.2 | MsrA act confirm inactive
COc1ccccc1NC(=O)COC(=O)C12CC3CC(CC(Cl)(C3)C1)C2	bovine MsrA act 15 | MsrA act confirm inactive
CC1(C)CNC(=O)c2sc(N3CCCCC3)nc2C1	bovine MsrA act 8.0, Vif inh inconclusive | MsrA act confirm inactive
Brc1ccccc1OCCN1CCOCC1	bovine MsrA act 9.5 | MsrA act confirm inactive
O=S1(=O)CCOC[C@H](c2ccccc2)N1Cc1cccc(F)c1	bovine MsrA act 11 | MsrA act confirm inactive
Cc1ccc(CONC(=O)N=CN(C)C)cc1	none (no result: bovine MsrA act, aDG glyco act, MsrA inh, N-glyco inh, Vif inh)
ON=Cc1cc(Br)ccc1OCc1ccccc1F	none (no result: bovine MsrA act, aDG glyco act, MsrA inh, N-glyco inh, Vif inh)
COc1cc2c(cc1OC)C(=O)C(Br)CC2 (configuration not stated)	bovine MsrA act 14 (no result: MsrA inh, UCH37 inh) | MsrA act confirm inactive

Screens deposited in PubChem BioAssay by several laboratories.
